Hits are enriched below; roughly 9.6% of the tested compounds scored in any of these assays.
APP 5UTR inh – APP translation inhibition; inhibition, % at 2 µM; SH-SY5Y APP 5'UTR-luciferase reporter, luminescence; 0.82% of 190,000 active;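 active means inhibition above a set limit, derived from the sample mean plus 3 SD, cut at about 45% in these data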
Lmaj promast – reduces viability of Leishmania major promastigotes | resazurin fluorescence viability | inhibition, % at 10 µM | 9% of 200,000 active | AID 1063; in the data active means inhibition above about 50%;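 further: promastigotes grown with compound for 44 hours at 28 °C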
BaF3 parental – reduces parental Ba/F3 cell viability, JAK2V617F counter-screen; inhibition, % at 5.6 µM; 1.1% of 220,000 active; AID 1486; CellTiter-Glo ATP luminescence;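 active means inhibition above a per-campaign cutoff, the mean inhibition of all tested compounds plus 3 SD, cut at about 27% in these data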
Ba/F3 V617F tox – reduce viability of Ba/F3 cells dependent on JAK2V617F | inhibition, % at 5.6 µM | Ba/F3 EpoR-JAK2V617F viability, ATP luminescence | 1.1% of 220,000 active;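 active means inhibition above the campaign mean plus 3 SD over all tested compounds, cut at about 24% in these data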;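 further: cytokine-independent growth of Ba/F3 cells driven by EpoR plus mutant JAK2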
bCat nuc transl – alters nuclear translocation of beta-catenin in HeLa cells; 0.3% of 190,000 active; immunofluorescence imaging; nuclear translocation activity, % at 5 µM;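 active means nuclear translocation activity above 50% at 5 µM, with a well cell count of 50 or more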;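 further: per-cell ratio of nuclear to cytoplasmic median beta-catenin stain intensity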
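Assay system: human HeLa cells, native beta-catenin; doses: 5 µM primary, 0.02–20 µM confirmation; incubation: compound treatment 24 h, 37°C, 5% CO2; technique: fluorescence imaging of beta-catenin antibody stain plus DAPI; measure: % activation, nuclear-to-cytoplasmic median beta-catenin signal ratio per cell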
MT stabilizer – microtubule stabilization, imaging screen | HeLa tubulin immunostaining HCS, 24 h; share of cells brighter than vehicle mean+2SD | % tubulin-high responders, % at 10 µM | 0.83% of 200,000 active | AID 2205;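 active means plate Z-score above 3 for both tubulin-high and condensed-nucleus cell shares, with cell loss under 80%, at 10 µM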;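 further: anti alpha tubulin signal scored within the nucleus-defined area of each cell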
A number is an active result; 0 = inactive; - = no result shown.

SMILES	APP 5UTR inh	Lmaj promast	BaF3 parental	Ba/F3 V617F tox	bCat nuc transl	MT stabilizer
Cc1ccccc1Nc1nnc(SCC(=O)NC2CCCc3ccccc32)s1 (configuration not stated)	0	0	0	0	0	0
CCC(C)Sc1nc2ccccc2n1CC(=O)O (configuration not stated)	-	0	0	0	-	0
CCn1c2ccccc2c2cc(/C=N/NC(=O)c3ccccc3)ccc21	0	0	0	0	0	20
O=C(OCN1C(=O)c2ccccc2C1=O)c1cccs1	0	0	93.7	0	0	0
Cc1ccc(NC(=O)/C(Cl)=C/c2ccccc2)cc1C	0	0	0	0	0	0
CCC(C)(C)C1CCC(=NNC(=S)Nc2ccccc2)CC1 (configuration not stated)	0	0	0	0	0	-
CC(C)n1nc(C(=O)Nc2nc3ccccc3[nH]2)c2ccccc2c1=O	0	0	0	0	0	0
COc1ccc(CC(=O)NCc2ccco2)cc1OC	0	0	0	0	0	0
CCOc1ccc2nc(NC(=O)C(NS(=O)(=O)c3cccc4nsnc34)C(C)C)sc2c1 (configuration not stated)	0	52	0	0	0	0
Cc1ccc(S(=O)(=O)Nc2ccccc2/C=N/c2nc3ccccc3n2C(C)C)cc1	0	58	0	0	0	0
CCc1c(C)nc2ncnn2c1NCCc1ccc(OC)c(OC)c1	0	0	0	0	0	0
CCOCCCNCc1ccc(OCC(=O)N2CCOCC2)c(OC)c1	0	0	0	0	0	0
COc1ccc(-c2cc(C(=O)NNC(=S)NC(=O)c3c(-c4ccccc4)noc3C)[nH]n2)cc1	0	63	0	0	0	0
CCCCCNc1nc(N2CCCC2)c2c(c1C#N)CCN(C)C2	0	56	0	0	0	0
COc1ccc(N2CCN(C(CNC(=O)C(=O)NCc3cccnc3)c3ccco3)CC2)cc1 (configuration not stated)	0	0	0	0	0	0
CN(C)C=NC(=O)c1cn(-c2ccc(F)cc2)c(=O)c2ccccc12	0	0	0	0	0	0
COc1cc(-c2nnc(NC(=O)c3ccc(S(=O)(=O)N4CCOCC4)cc3)o2)cc(OC)c1OC	0	0	0	0	0	0
Cc1ccc(N2CCN(C(=O)c3cccc([N+](=O)[O-])c3)CC2)cc1Cl	0	0	0	0	0	0
Cc1ccc2nc(NC(=O)C3CCN(S(=O)(=O)c4cccs4)CC3)sc2c1	0	52	0	0	0	0
Cc1ccc(C)c(C(=O)NC2CC(C)(C)NC(C)(C)C2)c1	0	0	0	0	-	0
CCc1ccc(CC)c(S(=O)(=O)Nc2ccc(C(=O)O)c(O)c2)c1	0	0	0	0	-	0
COC(=O)COc1cccc2c(=O)n(CC(=O)N3CCCCC3)ccc12	-	-	0	0	0	-
CC(=O)N1N=C(c2cccc(Cl)c2)OC1c1cccc([N+](=O)[O-])c1 (configuration not stated)	0	0	0	0	0	0
COc1cc(CCC(=O)OCC(N)=O)cc(OC)c1OC	0	0	0	0	0	0
Cc1ccccc1Nc1c(-c2cccnc2)nc2ccc(Br)cn12	0	0	0	0	-	0
SMILES	APP 5UTR inh	Lmaj promast	BaF3 parental	Ba/F3 V617F tox	bCat nuc transl	MT stabilizer
CCOc1ccc(C(=O)CC(NCc2cccs2)C(=O)O)cc1 (configuration not stated)	0	0	0	0	0	0
Cc1ccc(S(=O)(=O)c2nc(NCCN(C)C)sc2Cl)cc1	0	89	0	0	-	0
COc1ccc(CNC(=S)N2CCN(Cc3ccccc3)CC2)cc1	-	-	0	0	0	-
COc1cccc(/C=N/Nc2cc(-n3nc(C)cc3-c3ccccc3)ncn2)c1O	71	67	0	0	0	0
O=S(=O)(NCc1ccccc1F)c1cccc(S(=O)(=O)N2CCOCC2)c1	0	0	0	0	0	0
Cn1c(=O)c(C(=O)CN2CCCCCC2)c(N)n(Cc2ccccc2)c1=O	0	0	0	0	0	0
CCc1ccc(C(C(=O)NC2CCCC2)N(C(=O)/C=C/C(=O)Nc2cc(C)on2)c2ccccc2C)cc1 (configuration not stated)	0	99.4	0	0	0	0
Cc1cccc(/N=C/c2c(O)cc(C)oc2=O)n1	0	0	0	0	0	0
COc1ccc2nc(NC(=O)CSc3nc(SC)ns3)sc2c1	0	0	0	0	0	0
Cc1ccc(NC(=S)N=Nc2c(O)n(C)c3ccc(S(=O)(=O)N4CCOCC4)cc23)cc1C	70	0	0	0	0	0
CC(C(=O)O)n1cc(Cl)cn1 (configuration not stated)	0	0	0	0	0	0
C#CC[N+](CC)(CC)CC#Cc1ccccc1	-	-	62.2	59.1	0	-
CCN(CC)S(=O)(=O)c1ccc2c(c1)nc(CCC(=O)Nc1ccccc1Cc1ccccc1)n2CC	0	86	0	0	0	0
CCC1(C)Cc2c(sc3c2c2ncnn2c2nnc(SCC(=O)NCc4ccco4)n32)CO1 (configuration not stated)	0	0	0	0	0	13
Cc1cc(NC(=O)CCC(=O)N(CC2CCCO2)C(C(=O)NC2CCCC2)c2ccccc2C)no1 (configuration not stated)	0	0	0	0	-	0
O=C(Nc1cccc(Cl)c1)Nc1ccc(Br)cc1F	0	67.6	0	0	-	0
CCCn1ncc(CN2CCN(Cc3ccsc3)C(CCO)C2)c1C (configuration not stated)	0	0	0	0	0	0
COc1cc(C(=S)N2CCCCC2)ccc1OCC(=O)Nc1ccccc1Cl	0	66.2	0	0	0	0
OCCN=c1cc(-c2ccccc2)oc2ccc(Cl)cc12	0	84	0	0	0	0
O=C(CSc1n[nH]c(=O)[nH]c1=O)N/N=C/c1ccccc1	0	55.6	0	0	0	0
CCN1CCN(C(=O)c2ccc3c(c2)S(=O)(=O)c2ccccc2C3=O)CC1	0	0	0	0	0	0
CCOC(=O)Cc1csc(NC(=O)Cn2c(=O)oc3ccccc32)n1	-	-	0	0	0	-
COc1ccc2cc(C(=O)Nc3ccc(O)cc3)sc(=O)c2c1OC	0	100	0	0	0	0
O=C(Nc1ccc(Cl)cc1)N1CCC(CO)(Cc2ccccc2)CC1	0	0	0	0	0	0
COc1ccc(C(=O)c2ccc(N(C)C)cc2)c2ccccc12	92	0	78	77	0	0
Cc1ccc(S(=O)(=O)Nc2ccc(NC(=O)Nc3cccc(C(F)(F)F)c3)cc2)cc1	0	70	0	0	0	0
O=C(N/N=C/c1sc(N2CCCCC2)nc1-c1cccs1)C1CC1	0	69	0	0	0	0
CCN1CCN(c2nc3c(c(=O)n(C)c(=O)n3C)n2Cc2cccc3ccccc23)CC1	0	0	0	0	0	0
